Laboratory results taken from ChEMBL document CHEMBL3046177, “Plant growth inhibitory activity of p-hydroxyacetophenones and tremetones from Chilean endemic Baccharis species and some analogous: a comparative study” (J Agric Food Chem, 2002).
Active and inactive are the calls of the source. No cut-off for these calls is given here.

Experiments:
[1] = system: Physalis ixocarpa; assay: Phytotoxicity against Physalis ixocarpa assessed as inhibition of seed respiration during germination after 24 hr; format: functional, organism-based
Summary of the method: (§1)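 Oxygen uptake of germinating seeds measured polarographically with a Clark-type electrode at 25 °C in a nonilluminated cell over 5 and 10 min, at several compound concentrations. Expressed as percent of control (100%). Three experiments; RI50 from Probit analysis.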

[2] = system: Lolium multiflorum; assay: Phytotoxicity against Lolium multiflorum (Italian ryegrass) assessed as inhibition of seed germination at 500 uM after 48 hr; format: functional
Summary of the method: (§2)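 Seeds of uniform size on Whatman No.1 filter paper in 85 mm Petri dishes, wetted with 8 or 10 mL deionized water or test solution (MeOH < 1%); controls got matching water/methanol. Sealed, incubated at 28 °C in the dark, scored at 48 h intervals; germination = 1 mm radicle extrusion. Three replicates.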

[3] = system: Trifolium pratense; assay: Phytotoxicity against Trifolium pratense (red clover) assessed as inhibition of root development during seeding stage after 120 hr; format: functional, organism-based; conditions: for IC50: read-out: I50
Summary of the method: (§3)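 Petri-dish seedling assay on filter paper wetted with test solution (MeOH < 1%), 28 °C in the dark. Coleoptile/hypocotyl and root lengths of all germinated seeds measured after 120 h, then plants dried to constant weight at 40 °C. Three replicates; 50% inhibitory concentrations by Probit analysis of percent inhibition versus concentration.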

[4] = system: Trifolium pratense; assay: Phytotoxicity against Trifolium pratense (red clover) assessed as inhibition of shoot development during seeding stage after 120 hr; format: functional, organism-based; conditions: for IC50: read-out: I50; summary of the method: as §3
[5] = system: Physalis ixocarpa; assay: Phytotoxicity against Physalis ixocarpa assessed as inhibition of root development during seeding stage after 120 hr; format: functional, organism-based; conditions: for IC50: read-out: I50; summary of the method: as §3
[6] = system: Physalis ixocarpa; assay: Phytotoxicity against Physalis ixocarpa assessed as inhibition of shoot development during seeding stage after 120 hr; format: functional, organism-based; conditions: for IC50: read-out: I50; summary of the method: as §3
[7] = system: Lactuca sativa; assay: Phytotoxicity against Lactuca sativa (lettuce) assessed as inhibition of root development during seeding stage after 120 hr; format: functional, organism-based; conditions: for IC50: read-out: I50; summary of the method: as §3
[8] = system: Lactuca sativa; assay: Phytotoxicity against Lactuca sativa (lettuce) assessed as inhibition of shoot development during seeding stage after 120 hr; format: functional, organism-based; conditions: for IC50: read-out: I50; summary of the method: as §3
[9] = system: Lolium multiflorum; assay: Phytotoxicity against Lolium multiflorum (Italian ryegrass) assessed as inhibition of root development during seeding stage after 120 hr; format: functional, organism-based; conditions: for IC50: read-out: I50; summary of the method: as §3
[10] = system: Lolium multiflorum; assay: Phytotoxicity against Lolium multiflorum (Italian ryegrass) assessed as inhibition of shoot development during seeding stage after 120 hr; format: functional, organism-based; conditions: for IC50: read-out: I50; summary of the method: as §3
[11] = system: Trifolium pratense; assay: Phytotoxicity against Trifolium pratense (red clover) assessed as inhibition of seed germination after 48 hr; format: functional; summary of the method: as §2
[12] = system: Trifolium pratense; assay: Phytotoxicity against Trifolium pratense (red clover) assessed as inhibition of seed respiration during germination after 24 hr; format: functional, organism-based; summary of the method: as §1
[13] = system: Lactuca sativa; assay: Phytotoxicity against Lactuca sativa (lettuce) assessed as inhibition of seed respiration during germination after 24 hr; format: functional, organism-based; summary of the method: as §1
[14] = system: Lolium multiflorum; assay: Phytotoxicity against Lolium multiflorum (Italian ryegrass) assessed as inhibition of seed respiration during germination after 24 hr; format: functional, organism-based; summary of the method: as §1
[15] = system: Physalis ixocarpa; assay: Phytotoxicity against Physalis ixocarpa assessed as inhibition of seed germination after 48 hr; format: functional; summary of the method: as §2
[16] = system: Lactuca sativa; assay: Phytotoxicity against Lactuca sativa (lettuce) assessed as inhibition of seed germination after 48 hr; format: functional; summary of the method: as §2
[17] = system: Lolium multiflorum; assay: Phytotoxicity against Lolium multiflorum (Italian ryegrass) assessed as inhibition of seed germination after 48 hr; format: functional; summary of the method: as §2
[18] = system: Lolium multiflorum (ryegrass); assay: Phytotoxicity against Lolium multiflorum (ryegrass) assessed as inhibition of seed germination at 500 uM after 48 hr
[19] = system: Physalis ixocarpa; assay: Phytotoxicity against Physalis ixocarpa assessed as inhibition of seed respiration during germination after 72 hr; format: functional, organism-based; conditions: read-out: I50; summary of the method: as §1
[20] = system: Spinacia oleracea; assay: Inhibition of ATP synthesis in Spinacia oleracea (spinach) chloroplasts; format: functional
Summary of the method: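 Spinach thylakoids in 100 mM sorbitol, 5 mM MgCl2, 10 mM KCl, 1 mM Na+-tricine, pH 8, with 50 µM methyl viologen as Hill-reaction electron acceptor. Illuminated at 20 °C through 1% CuSO4 filter. ATP synthesis measured titrimetrically.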

[21] = system: Spinacia oleracea; assay: Inhibition of H+ uptake in Spinacia oleracea (spinach) chloroplasts; format: functional; conditions: for IC50: read-out: I50
Summary of the method: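 Spinach thylakoids (from isolated chloroplasts, in sorbitol/tricine/MgCl2/NaCl buffer, pH 7.8) in 100 mM sorbitol, 5 mM MgCl2, 10 mM KCl, 1 mM Na+-tricine, pH 8, with 50 µM methyl viologen. Illuminated at 20 °C through 1% CuSO4 filter. H+ uptake recorded as pH rise from 8.0 to 8.1 with combination microelectrode on expanded scale.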

[22] = system: Phaseolus vulgaris; assay: Inhibition of mitochondrial respiration in Phaseolus vulgaris root mitochondria assessed as reduction of oxygen uptake; format: functional; conditions: read-out: I50
Summary of the method: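 Mitochondria from roots of 72 h dark-grown (28 °C) bean seedlings, Percoll-gradient purified, 0.3-0.5 mg protein (Bradford) per run; integrity checked with HCN. Compounds in 0.5% methanol added after a constant state 3 rate with […] was reached. O2 uptake by Clark electrode; control is mitochondria with 0.5% MeOH. Three experiments; I50 by Probit.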

[23] = system: Trifolium pratense; assay: Phytotoxicity against Trifolium pratense (red clover) assessed as inhibition of seed respiration during germination after 72 hr; format: functional, organism-based; conditions: read-out: I50; summary of the method: as §1
[24] = system: Lactuca sativa; assay: Phytotoxicity against Lactuca sativa (lettuce) assessed as inhibition of seed respiration during germination after 72 hr; format: functional, organism-based; conditions: read-out: I50; summary of the method: as §1
[25] = system: Lolium multiflorum; assay: Phytotoxicity against Lolium multiflorum (Italian ryegrass) assessed as inhibition of seed respiration during germination after 72 hr; format: functional, organism-based; conditions: read-out: I50; summary of the method: as §1
[26] = system: Radical scavenging activity; assay: Antioxidant activity assessed as DPPH free radical scavenging activity after 30 min by TLC autographic assay; format: functional; conditions: in the assay text read “spectrophotometric assay” for “TLC autographic assay”; read-out: I50
[27] = Antioxidant activity assessed as inhibition of bleaching of water soluble crocin measured every 5 min by spectrophotometric analysis; format: functional
Summary of the method: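 Aqueous mixture of 10 µM crocin, 1 mM t-BuOOH and 0.5 M t-BuOH with serial dilutions of test compound, placed under UV254 light; crocin bleaching (absorbance decrease) and fluorescence emission at 440 and 470 nm followed every 5 min. Three experiments, mean ± SEM.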

[28] = system: Trifolium pratense; assay: Increase of shoot development during seeding stage in Trifolium pratense (red clover) at 200 uM after 120 hr; format: functional, organism-based; summary of the method: as §3
[29] = system: Physalis ixocarpa; assay: Increase of shoot development during seeding stage in Physalis ixocarpa up to 50 uM after 120 hr; format: functional, organism-based; summary of the method: as §3
[30] = system: Trifolium pratense; assay: Increase of root development during seeding stage in Trifolium pratense (red clover) at 50 to 300 uM after 120 hr; format: functional, organism-based; summary of the method: as §3
[31] = system: Lactuca sativa; assay: Increase of root development during seeding stage in Lactuca sativa (lettuce) at 50 to 300 uM after 120 hr; format: functional, organism-based; summary of the method: as §3

Row | Compound | I50 [1] | inhibition at 500 µM [2] | IC50 [3] | IC50 [4] | I50 [5] | I50 [6] | IC50 [7] | IC50 [8] | IC50 [9] | IC50 [10] | GI50 [11] | I50 [12] | I50 [13] | I50 [14] | GI50 [15] | GI50 [16] | GI50 [17] | inhibition at 500 µM [18] | IC50 [5] | IC50 [6] | also measured
1 | CC(=O)c1ccccc1 [ACETOPHENONE] | inactive | 30% | 134 µM | 137 µM | inactive | inactive | 45.7 µM | 49.5 µM | 128 µM | 126 µM | 137 µM | inactive | inactive | inactive | inactive | 47 µM | 128 µM | 30% | – | – | –
2 | COc1ccc(C(C)=O)cc1 [P-METHOXY-ACETOPHENONE] | – | – | 126 µM | 120 µM | – | – | 44.3 µM | 49.5 µM | 18.9 µM | 17.9 µM | 126 µM | – | – | – | 23.5 µM | 51.2 µM | 18.1 µM | – | 20.5 µM | 20.1 µM | IC50 [19]: 54.6 µM; inhibition [20]: Dose-dependent effect; inhibition [21]: Dose-dependent effect; IC50 [21]: 65.7 µM; IC50 [22]: 152 µM; IC50 [23]: 57.6 µM; IC50 [24]: 55.9 µM; IC50 [25]: 40 µM
3 | CC(=O)c1ccc2c(c1O)C[C@H](C1(C)CO1)O2 (some centres undefined) | – | – | 7.1 µM | 7.2 µM | – | – | 10.9 µM | 10.5 µM | 11.9 µM | 11.2 µM | 7.1 µM | – | – | – | 8.7 µM | 11.5 µM | 10.4 µM | – | 9.9 µM | 7.7 µM | IC50 [19]: 15.8 µM; IC50 [26]: 30.6 µM; inhibition [27]: Active; inhibition [20]: Dose-dependent effect; inhibition [21]: Dose-dependent effect; IC50 [21]: 13.8 µM; IC50 [22]: 17.1 µM; IC50 [23]: 10.1 µM; IC50 [24]: 11 µM; IC50 [25]: 18 µM
4 | CC(=O)c1ccc2c(c1)C[C@H](C(C)C)O2 [10,11-DIHYDRO TREMETONE] | inactive | – | 28.6 µM | 23.2 µM | – | – | 17.4 µM | 17.3 µM | 31.9 µM | 29.3 µM | 27.9 µM | inactive | inactive | inactive | 24.7 µM | 25.9 µM | 31.5 µM | – | 19.1 µM | 20.1 µM | –
5 | O=C1C(O)=C(O)C(=O)C(O)=C1O [TETROQUINONE] | – | – | – | – | – | – | – | – | – | – | – | – | – | – | – | – | – | – | – | – | IC50 [26]: 9.37 µM
6 | CC(=O)c1ccc(Br)cc1 | inactive | 30% | – | – | inactive | inactive | – | – | – | – | inactive | inactive | inactive | inactive | inactive | inactive | inactive | 30% | – | – | Activity [28]: Active; Activity [29]: Active; Activity [30]: Active; Activity [31]: Active; I50 [3]: inactive; I50 [4]: inactive; I50 [7]: inactive; I50 [8]: inactive; I50 [9]: inactive; I50 [10]: inactive
